High-throughput results deposited in PubChem BioAssay by Johns Hopkins Ion Channel Center.
KCNK9 block – inhibitors of human KCNK9 two-pore domain potassium channel; Q9NPC2; HEK293 KCNK9, FluxOR thallium flux fluorescence; hits give low values; B-score at 10 µM; 1.2% of 310,000 active; AID 488922;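 active = ratio B-score over 3 SD below the library mean, with starting fluorescence within 5 SD of its mean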;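 note: negative B-score means less thallium flux so channel inhibition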
Target sequence (Q9NPC2 whole entry, looked up, the tested form may be a part): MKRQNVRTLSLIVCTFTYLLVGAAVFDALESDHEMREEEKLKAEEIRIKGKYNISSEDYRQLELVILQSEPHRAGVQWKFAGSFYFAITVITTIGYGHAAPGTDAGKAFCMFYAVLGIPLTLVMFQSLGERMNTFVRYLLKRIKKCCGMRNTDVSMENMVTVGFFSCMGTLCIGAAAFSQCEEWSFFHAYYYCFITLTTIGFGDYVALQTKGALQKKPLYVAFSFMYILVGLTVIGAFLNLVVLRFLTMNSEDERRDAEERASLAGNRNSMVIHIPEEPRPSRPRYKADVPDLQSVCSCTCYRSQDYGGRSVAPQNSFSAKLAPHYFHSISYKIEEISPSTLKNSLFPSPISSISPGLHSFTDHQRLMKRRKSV
hERG rescue – hERG (human) protection from proarrhythmic block | CHO-hERG, FluxOR thallium flux, dofetilide IC70 present | Q12809 | 0.51% of 310,000 active | activation (rescue from dofetilide block), less the hit threshold, % at 10 µM;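 active = activation above the mean of controls blocked by dofetilide plus 5 SD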;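 note: thallium influx through hERG after potassium depolarization seen as dye fluorescence rise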
Kir21 block – blocks the mouse Kir2.1 inward-rectifier potassium channel; P35561; HEK293-Kir2.1, FluxOR thallium flux fluorescence; hits give low values; B-score at 10 µM; 0.85% of 310,000 active;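 active = fluorescence ratio B-score at or below minus 3 SD of library scores, with starting-brightness B-score within 2 SD, cut at about -4.2 in these data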;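 note: channel flux triggered by added potassium and thallium sulfate stimulus; B-score of peak minus minimum fluorescence over baseline after thallium stimulus; more negative B-score means stronger Kir2.1 block with less thallium influx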
KCNK3 inh – human KCNK3 channel inhibition, primary screen | O14649 | CHO-KCNK3 thallium flux, FluxOR fluorescence; hits give low values | B-score at 10 µM | 0.84% of 340,000 active | AID 602410;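 active = B-score under library mean minus 4 SD, starting fluorescence ratio at most library mean plus 5 SD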;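 note: more negative B-score means stronger inhibition of thallium flux through KCNK3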
Target sequence (O14649 whole entry, looked up): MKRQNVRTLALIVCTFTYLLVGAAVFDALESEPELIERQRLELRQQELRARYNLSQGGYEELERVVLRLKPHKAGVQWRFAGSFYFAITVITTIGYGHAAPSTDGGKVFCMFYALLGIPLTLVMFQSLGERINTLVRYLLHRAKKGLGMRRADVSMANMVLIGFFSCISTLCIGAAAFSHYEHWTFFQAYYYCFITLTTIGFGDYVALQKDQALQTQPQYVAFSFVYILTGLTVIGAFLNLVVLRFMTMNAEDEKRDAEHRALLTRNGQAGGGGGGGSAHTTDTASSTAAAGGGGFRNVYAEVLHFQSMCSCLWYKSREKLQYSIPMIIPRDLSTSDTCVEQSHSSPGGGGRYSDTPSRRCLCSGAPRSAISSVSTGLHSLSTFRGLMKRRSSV
KCNQ1 pot – potentiates or activates the human KCNQ1 potassium channel. 0.35% of 310,000 active. B-score at 10 µM. AID 2648. CHO-K1 KCNQ1, thallium flux FluxOR fluorescence; hits give high values. P51787;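 active = fluorescence ratio B-score, a plate-corrected score, at least three library SD, with initial intensity B-score within 5 SD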
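System: CHO-K1 cells stably expressing KCNQ1 / Medium: assay buffer for compound exposure, DMSO matched across wells / Reagent: thallium- and potassium-containing depolarizing buffer / Compound: one concentration, matched DMSO / Incubation: 20 min compound pretreatment at room temperature / Measured by: kinetic FluxOR fluorescence, 10 s baseline plus 110 s post-stimulus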
KCNQ1 block – blocks the human KCNQ1 potassium channel; P51787; CHO-K1 KCNQ1, FluxOR thallium flux fluorescence; hits give high values; B-score at 10 µM; 1.3% of 310,000 active; AID 2642;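 active = compounds whose thallium flux B-score, printed positive for inhibition, exceeds three library SD while starting fluorescence stays within three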;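 note: channel opened by potassium depolarization with thallium stimulus after 20 min compound exposure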
KCNK9 block conf – human KCNK9 inhibitor confirmation; shares compounds with KCNK9 block; HEK293 KCNK9 cells, FluxOR thallium flux fluorescence; inhibition, % at 10 µM; 43% of 4,900 active; AID 492992;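 active = thallium signal inhibited by more than 5 SD of the compound-free buffer control wells, on both duplicate plates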
Kir21 sel – mouse Kir2.1 off-target activity of KCNK9 modulators | shares compounds with KCNK9 block | Kir2.1 cells, FluxOR thallium flux fluorescence | inhibition, % at 10 µM | 4% of 4,900 active | AID 492993;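 active = thallium signal drop more than 5 SD beyond the mean of the no-compound control wells, seen in both duplicate plates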;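 note: signal is fluorescence rise after thallium addition divided by baseline fluorescence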
HEK293 Tl ctr – second check of KCNK9 modulator effects in non-induced HEK293 cells; FluxOR thallium flux; shares compounds with KCNK9 block; 40% of 4,900 active; inhibition, % at 10 µM;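 active = thallium signal drop beyond 5 SD of the untreated control mean, on both duplicate plates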
KCNK3 inh conf – human KCNK3 channel inhibition, confirmation assay. shares compounds with KCNK3 inh. CHO-KCNK3 thallium flux, FluxOR fluorescence; 0% buffer, 100% carvedilol maximal block. ratio percent of control, % at 10 µM. 99% of 2,400 active;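 active = ratio percent of control, averaged over triplicates, above buffer control mean plus 5 SD, cut at about 64% in these data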;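 note: ratio is the fluorescence rise from min to max over baseline after thallium stimulus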
KCNK3 uninduced – counter-screen for KCNK3 inhibitors: effect in non-induced cells; shares compounds with KCNK3 inh; non-induced KCNK3 parental cells, FluxOR thallium flux; hits give low values; thallium flux ratio (lower = more inhibition) at 10 µM; 40% of 2,400 active; AID 651747;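 active = thallium flux ratio, averaged over three wells, more than 5 SD below the buffer control mean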;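 note: host cells are CHO cells without KCNK3 induction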
Each line names hits and unclear results; the compound was inactive in the other large screens (follow-up assays come after a bar, where shown). Hits are enriched below; roughly 3.7% of the tested compounds scored in any of these assays.

CCn1nc(C(=O)Nc2cccc3ccccc23)c(Cl)c1Cl	KCNK9 block -10.4 | KCNK9 block conf 49.0% | Kir21 sel inactive | HEK293 Tl ctr 36.0% | KCNK3 inh conf 126.3 | KCNK3 uninduced 0.16
CCCCn1c(N)c(-c2nc3ccccc3s2)c2c([N+](=O)[O-])nn(CC)c(=O)c21	KCNK3 inh -11 | KCNK3 inh conf 122 | KCNK3 uninduced 0.13
CC1=C(C(N)=O)C(c2ccccc2[N+](=O)[O-])n2ncnc2N1 (stereo not given)	none
COc1ccc(C2CC(c3cccs3)=NN2C(=O)COC(=O)C2CCCCC2)cc1OC (stereo not given)	KCNK9 block -15, KCNK3 inh -9.6 | KCNK9 block conf 43% | Kir21 sel inactive | HEK293 Tl ctr 38% | KCNK3 inh conf 103 | KCNK3 uninduced inactive
COc1ccc(/C=N/n2c(N)nc(-c3ccccc3)c2-c2ccccc2)cc1	none | KCNK9 block conf inactive | Kir21 sel inactive | HEK293 Tl ctr inactive
COc1ccc(C2CC(c3ccccc3)=NN2C(=O)CN2N=NC3C(=O)N(c4cccc(F)c4)C(=O)C32)cc1 (stereo not given)	none
CC(C)CN(Cc1cc(=O)oc2cc(-c3ccccc3)c(O)cc12)CC(C)C	KCNK9 block -10, KCNQ1 block 11 | KCNK9 block conf 53% | Kir21 sel inactive | HEK293 Tl ctr 27% | KCNK3 inh conf 146 | KCNK3 uninduced 0.088
COc1ccccc1C(=O)COC(=O)c1ccc(Cl)nc1	none (no result: KCNK9 block, hERG rescue, Kir21 block, KCNQ1 pot, KCNQ1 block)
O=C(Nc1cccc(S(=O)(=O)N2CCCCCC2)c1)C1CCN(C(=O)c2ccc(F)cc2)CC1	none | KCNK9 block conf inactive | Kir21 sel inactive | HEK293 Tl ctr inactive
CC(C)n1cc(/C=N/Nc2ccc(C(=O)O)cc2)c2ccccc21	none
CCOC(=O)c1cccc(NC(=O)c2ccc(NC(=O)c3ccco3)cc2)c1	none
O=C(COC(=O)c1cccs1)c1ccc2ccccc2c1	KCNK9 block -18, KCNK3 inh -13 | KCNK9 block conf 56% | Kir21 sel inactive | HEK293 Tl ctr 30% | KCNK3 inh conf 101 | KCNK3 uninduced inactive
CCN(c1ccc(OC)cc1)S(=O)(=O)c1cc(-c2cc(C)no2)ccc1C(C)C	KCNK9 block -16, KCNK3 inh -9.2 | KCNK9 block conf 60% | Kir21 sel inactive | HEK293 Tl ctr 38% | KCNK3 inh conf 121 | KCNK3 uninduced 0.14
COc1ccc(-c2sc3ccc(N4CCOCC4)cc3c2C#CCCO)cc1	none (no result: KCNK9 block, hERG rescue, Kir21 block, KCNQ1 pot, KCNQ1 block)
Cc1ccc(Cl)cc1N1CCN(C2CCCCC2NS(=O)(=O)c2ccccc2)CC1 (stereo not given)	KCNK9 block -17, KCNK3 inh -9.3 | KCNK9 block conf 54% | Kir21 sel inactive | HEK293 Tl ctr 43% | KCNK3 inh conf 112 | KCNK3 uninduced 0.14
CC(=O)c1cccc(OCC(O)CNCCc2ccc(Cl)cc2)c1 (stereo not given)	none
Cc1cc(C)cc(OCC(=O)Nc2cccc(-c3nnc(-c4ccco4)o3)c2)c1	KCNK9 block -10, KCNK3 inh -12 | KCNK9 block conf 44% | Kir21 sel inactive | HEK293 Tl ctr 60% | KCNK3 inh conf 115 | KCNK3 uninduced inactive
NCCc1c(-c2ccccc2)n(-c2ccccc2)c2ccccc12	KCNK9 block -9.88, Kir21 block -15.1, KCNQ1 block 13 | KCNK9 block conf 54.5% | Kir21 sel 62.5% | HEK293 Tl ctr 36.5% | KCNK3 inh conf 135.7 | KCNK3 uninduced inactive
O=C(Nc1ccccc1N1CCOCC1)c1cccc2c(Br)cccc12	none | KCNK9 block conf inactive | Kir21 sel inactive | HEK293 Tl ctr inactive
Oc1cccc(Nc2nc(O)c(/C=C3\C=Nc4ccccc43)s2)c1	KCNK3 inh -14.8 (no result: KCNK9 block, hERG rescue, Kir21 block, KCNQ1 pot, KCNQ1 block) | KCNK3 inh conf 148.3 | KCNK3 uninduced 0.0827
CCOC(=O)C1CCN(C(=O)COC(=O)Cc2ccc(Cl)cc2)CC1	none
COC(=O)c1cc(C(=O)NNC(=O)c2ccc3c(c2)OCO3)cc([N+](=O)[O-])c1	none (no result: KCNK9 block, hERG rescue, Kir21 block, KCNQ1 pot, KCNQ1 block)
CC(C)(C)C(=O)O/N=C1\CCS(=O)(=O)c2sccc21	none
COc1cccc(C(=O)NCC(c2cccs2)N2CCc3ccccc32)c1 (stereo not given)	KCNK9 block -17, KCNK3 inh -14 | KCNK9 block conf 56% | Kir21 sel inactive | HEK293 Tl ctr 37% | KCNK3 inh conf 135 | KCNK3 uninduced 0.12
Cc1onc(-c2ccc(Cl)cc2)c1-c1ccnc(SCC(=O)Nc2cc(Cl)cc(Cl)c2)n1	KCNK9 block -16, KCNK3 inh -13, KCNQ1 block 9 | KCNK9 block conf inactive | Kir21 sel inactive | HEK293 Tl ctr 44% | KCNK3 inh conf 101 | KCNK3 uninduced 0.15
COC(/C(=N/O)c1ccc(Cl)cc1)c1ccccc1 (stereo not given)	KCNK9 block -10, KCNK3 inh -9.7, KCNQ1 block 11 | KCNK9 block conf 38% | Kir21 sel inactive | HEK293 Tl ctr 48% | KCNK3 inh conf 114 | KCNK3 uninduced 0.16
O=[N+]([O-])c1cccc(C2NCC(c3ccccc3Cl)c3c2[nH]c2ccccc32)c1 (stereo not given)	KCNK9 block -8.1, KCNK3 inh -9.5, KCNQ1 block 7 | KCNK3 inh conf 125 | KCNK3 uninduced 0.14
CN(CC(=O)Nc1ccc([N+](=O)[O-])cc1Br)Cc1c(F)cccc1Cl	KCNK9 block -15, KCNK3 inh -10 | KCNK9 block conf inactive | Kir21 sel inactive | HEK293 Tl ctr 43% | KCNK3 inh conf 95 | KCNK3 uninduced 0.16
COc1cccc(/C=C2\SC(=S)N(C(Cc3ccccc3)C(=O)O)C2=O)c1 (stereo not given)	none | KCNK9 block conf inactive | Kir21 sel inactive | HEK293 Tl ctr inactive
CCC(C)(C)n1nnnc1C(c1ccccc1OC)N1CCN(C(=O)c2ccco2)CC1 (stereo not given)	KCNK9 block -14, KCNK3 inh -13 | KCNK9 block conf 68% | Kir21 sel inactive | HEK293 Tl ctr 36% | KCNK3 inh conf 106 | KCNK3 uninduced inactive
N#CC1c2ccccc2C=CN1C(=O)c1ccccc1 (stereo not given)	none
COc1ccc(C)cc1NC(=O)c1nn(-c2ccccc2)cc1OC	KCNK9 block -18 | KCNK9 block conf 61% | Kir21 sel inactive | HEK293 Tl ctr 31% | KCNK3 inh conf 130 | KCNK3 uninduced 0.14
